Assay results taken from ChEMBL document CHEMBL1137218, “Long hydrocarbon chain ether diols and ether diacids that favorably alter lipid disorders in vivo” (J Med Chem, 2004).

Legend:
Assay type in all cases: functional; call rule not given here
Rattus norvegicus [1] = assay: Percent change from pre-treatment in Non HDL-Cholesterol level at 97 mg/kg after 2 weeks.
In short: (§1)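 Female obese Zucker fatty rats Crl:(Zuc)-faBR, 10–12 weeks old (400–500 g), n=3–4, fed chow. Dosed by oral gavage once daily in 20% EtOH/80% PEG-200 for up to 14 days. Serum taken after a 6 h fast before dosing, at day 7 (orbital plexus) and at day 14 (cardiac puncture). TG by enzymatic kit on analyzer. HDL-C and non-HDL-C from Superose 6 gel-filtration profile area × total cholesterol. Results given as % change from pretreatment.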

Rattus norvegicus [2] = assay: Percent change from pre-treatment in Triglycerides level at 97 mg/kg after 1 week.; in short: as §1
Rattus norvegicus [3] = assay: Percent change from pre-treatment in Triglycerides level at 97 mg/kg after 2 weeks.; in short: as §1
Rattus norvegicus [4] = assay: Percent change from pre-treatment in HDL-Cholesterol level at 97 mg/kg after 2 weeks.; in short: as §1
Rattus norvegicus [5] = assay: Percent change from pre-treatment in Non HDL-Cholesterol level at 97 mg/kg after 1 week.; in short: as §1
Rattus norvegicus [6] = species: Rattus norvegicus; assay: In vitro inhibitory concentration against lipid synthesis in primary rat hepatocyte culture
In short: (§2)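 Primary hepatocytes isolated from male Sprague-Dawley rats (Seglen method) and plated on collagen in DMEM with 20% FBS, 100 nM insulin, 25 mM glucose. Medium made serum-free after 4 h, cultured overnight to monolayers. Then 4 h incubation with 0.25 μCi [14C]-acetate/well (1 Ci/mol) and 0–300 μM compound. Lipids extracted into scintillant and counted. IC50 derived from lipid synthesis rates by nonlinear sigmoidal fit.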

Rattus norvegicus [7] = assay: Percent change from pre-treatment Non HDL-Cholesterol level at 100 mg/Kg after 2 weeks; in short: as §1
Rattus norvegicus [8] = assay: Percent change from pre-treatment HDL-Cholesterol level at 100 mg/Kg after 2 weeks; in short: as §1
Rattus norvegicus [9] = assay: Percent change from pre-treatment triglycerides level at 100 mg/Kg after 2 weeks; in short: as §1
Rattus norvegicus [10] = assay: Percent change from pre-treatment triglycerides level at 100 mg/Kg after 1 week; in short: as §1
Rattus norvegicus [11] = assay: Percent change from pre-treatment HDL-Cholesterol level at 100 mg/Kg after 1 week; in short: as §1
Rattus norvegicus [12] = assay: Percent change from pre-treatment Non HDL-Cholesterol level at 100 mg/Kg after 1 week; in short: as §1
Rattus norvegicus [13] = assay: Percent change from pre-treatment in Triglycerides level at 30 mg/kg after 2 weeks.; in short: as §1
Rattus norvegicus [14] = assay: Percent change from pre-treatment in HDL-Cholesterol level at 30 mg/kg after 1 week.; in short: as §1
Rattus norvegicus [15] = assay: Percent change from pre-treatment in Non HDL-Cholesterol level at 30 mg/kg after 1 week.; in short: as §1
Rattus norvegicus [16] = assay: Percent change from pre-treatment in Non HDL-Cholesterol level at 30 mg/kg after 2 weeks.; in short: as §1
Rattus norvegicus [17] = assay: Percent change from pre-treatment in Triglycerides level at 30 mg/kg after 1 week.; in short: as §1
Rattus norvegicus [18] = assay: Percent change from pre-treatment in Non HDL-Cholesterol level at 80 mg/kg after 2 weeks; in short: as §1
Rattus norvegicus [19] = assay: Percent change from pre-treatment in HDL-Cholesterol level at 80 mg/kg after 2 weeks; in short: as §1
Rattus norvegicus [20] = assay: Percent change from pre-treatment in Triglycerides level at 80 mg/kg after 2 weeks; in short: as §1
Rattus norvegicus [21] = assay: Percent change from pre-treatment in Non HDL-Cholesterol level at 80 mg/kg after 1 week; in short: as §1
Rattus norvegicus [22] = assay: Percent change from pre-treatment in HDL-Cholesterol level at 80 mg/kg after 1 week; in short: as §1
Rattus norvegicus [23] = assay: Percent change from pre-treatment in Triglycerides level at 80 mg/kg after 1 week; in short: as §1
Rattus norvegicus [24] = assay: Percent change from pre-treatment in HDL-Cholesterol level at 30 mg/kg after 2 weeks.; in short: as §1
Rattus norvegicus [25] = species: Rattus norvegicus; assay: In Vitro inhibitory concentration against lipid synthesis in primary rat hepatocyte culture. na=Not active; inhibition of [14C]acetate incorporation into total lipids is less than 50% at 300 uM.; in short: as §2

SMILES | IC50 (Rattus norvegicus [6]) | Change (Rattus norvegicus [7]) | Change (Rattus norvegicus [8]) | Change (Rattus norvegicus [9]) | Change (Rattus norvegicus [10]) | Change (Rattus norvegicus [11]) | Change (Rattus norvegicus [12]) | also measured
CC(C)(CO)CCCC1CCC(CCCC(C)(C)CO)O1 (centres undefined) | 9 µM |  |  |  |  |  |  | Change (Rattus norvegicus [1]): 31%; Change (Rattus norvegicus [2]): -49%; Change (Rattus norvegicus [3]): -13%; Change (Rattus norvegicus [4]): 140%; Change (Rattus norvegicus [5]): 11%
CC(C)(CCCCOCCCCC(C)(C)CCC(=O)O)CCC(=O)O | 22 µM | -30% | 39% | -73% | -80% | 13% | -50% | 
CC(C)(CO)CCCCCOCCCCC(C)(C)CO | 11 µM |  |  |  |  |  |  | Change (Rattus norvegicus [13]): -77%; Change (Rattus norvegicus [14]): 71%; Change (Rattus norvegicus [15]): -26%; Change (Rattus norvegicus [16]): 17%; Change (Rattus norvegicus [17]): -66%
CC(C)(CO)Cc1cccc(Oc2cccc(CC(C)(C)CO)c2)c1 | 98 µM | -50% | 25% | -54% | -32% | 17% | -50% | 
CC(C)(CO)CCCCCCCCCC(C)(C)CO | 4 µM | -75% | 137% | -82% | -83% | 189% | -67% | 
CC(C)(CO)CCCCCCCCCCCC(C)(C)CO | 4 µM | 48% | -1% | -35% | -70% | -5% | -20% | 
CC(C)(CCCCCCCCCCCC(C)(C)C(=O)O)C(=O)O | 7 µM | -60% | -6% | -87% | -89% | -14% | -66% | 
CC(C)(CCOCCCOCCC(C)(C)C(=O)O)C(=O)O |  |  |  |  |  |  |  | Change (Rattus norvegicus [18]): 15%; Change (Rattus norvegicus [19]): -5%; Change (Rattus norvegicus [20]): 46%; Change (Rattus norvegicus [21]): -10%; Change (Rattus norvegicus [22]): -18%; Change (Rattus norvegicus [23]): 5%
CC(C)(CO)CCCCOCCCC(C)(C)CO | 17 µM |  |  |  |  |  |  | Change (Rattus norvegicus [13]): 32%; Change (Rattus norvegicus [14]): 24%; Change (Rattus norvegicus [24]): 40%; Change (Rattus norvegicus [15]): 44%; Change (Rattus norvegicus [16]): 74%; Change (Rattus norvegicus [17]): 21%
CC(C)(CO)CCCCOCCCCC(C)(CO)c1ccccc1 (centres undefined) | 5 µM | -13% | 52% | -45% | -61% | 26% | -55% | 
CC(C)(CO)CCCCOCCCCC(C)(C)COC1CCCCO1 (centres undefined) | 11 µM | -14% | 152% | -63% | -69% | 130% | -28% | 
CC(CO)(CCCCOCCCC(C)(CO)c1ccccc1)c1ccccc1 (centres undefined) |  |  |  |  |  |  |  | Change (Rattus norvegicus [13]): 21%; Change (Rattus norvegicus [14]): -2%; Change (Rattus norvegicus [24]): -20%; Change (Rattus norvegicus [15]): 16%; IC50 (Rattus norvegicus [25]): Not Active; Change (Rattus norvegicus [16]): 45%; Change (Rattus norvegicus [17]): -1%
CC(C)(CO)CCCOCCOCCCC(C)(C)CO |  | 45% | 10% | 6% | -9% | 3% | 33% | IC50 (Rattus norvegicus [25]): Not Active
CC(CO)(CCCOCCCC(C)(CO)c1ccccc1)c1ccccc1 (centres undefined) | 130 µM | -26% | 5% | -18% | -27% | 7% | -32% | 
CC(C)(Cc1cccc(Oc2cccc(CC(C)(C)C(=O)O)c2)c1)C(=O)O | 53 µM | -21% | 16% | -27% | -46% | 20% | -59% | 
CC(C)(CCCCOCCCCC(C)(C)COC1CCCCO1)COC1CCCCO1 (centres undefined) | 20 µM | 92% | 79% | 22% | -1% | 43% | 46% | 
CC(C)(CO)CCCC1CCCC(CCCC(C)(C)CO)O1 (centres undefined) | 39 µM | -31% |  | -46% | -74% | 75% | -70% | 
CC(C)(CCCOCCOCCCC(C)(C)C(=O)O)C(=O)O | 72 µM | -13% | -4% | -13% | -24% | -6% | -38% | 
CC(C)(CO)CCCOCCCC(C)(C)CO |  |  |  |  |  |  |  | Change (Rattus norvegicus [13]): 77%; Change (Rattus norvegicus [14]): -13%; Change (Rattus norvegicus [24]): -8%; Change (Rattus norvegicus [15]): 7%; IC50 (Rattus norvegicus [25]): Not Active; Change (Rattus norvegicus [16]): 58%; Change (Rattus norvegicus [17]): 21%
